Screening data as filed in PubChem BioAssay.
The list is not random: actives were taken first. Their share in the collection is about 4%.
TAAR1 antag – antagonists of human TAAR1; inhibition, % at 3 µM; AID 624466; Q96RJ0; 360,000 tested, 1.5% active; CHO RD-HGA16 TAAR1, Fluo-8 calcium fluorescence, antagonist;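 active = inhibition above a per-plate cutoff, the mean inhibition of test compounds on that plate plus 3 SD, cut at about 49% in these data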;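 note: 0% = DMSO plus EC80 beta-PEA response and 100% = DMSO alone without agonist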
Target sequence (Q96RJ0 whole entry, looked up): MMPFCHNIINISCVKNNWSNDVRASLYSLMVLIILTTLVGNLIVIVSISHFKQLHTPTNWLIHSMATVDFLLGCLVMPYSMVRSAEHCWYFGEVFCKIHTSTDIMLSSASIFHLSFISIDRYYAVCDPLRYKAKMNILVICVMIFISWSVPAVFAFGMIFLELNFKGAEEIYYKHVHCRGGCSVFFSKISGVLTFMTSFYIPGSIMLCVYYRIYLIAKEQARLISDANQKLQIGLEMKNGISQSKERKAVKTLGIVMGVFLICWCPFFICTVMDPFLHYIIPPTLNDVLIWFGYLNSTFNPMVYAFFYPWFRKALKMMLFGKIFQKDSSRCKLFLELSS
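Test system: RD-HGA16 CHO cells with stable hTAAR1 and Gα16 / Probe or stimulus: EC80 β-phenethylamine stimulus / Times: seeding 17-24 h prior, 75-min 37 °C, 30-min RT dye loading / Detection: Fluo-8 calcium-sensitive fluorescence / Read-out basis: % inhibition scaled between DMSO and EC80 PEA controls / Repeats: singlicate, one well per test compound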
OX1R antag-1 – OX1R (human) antagonism; inhibition, % at 6.6 µM; 330,000 tested, 1.8% active; OX1R-expressing cells, FRET antagonist read-out; in the data active = inhibition mostly above about 38%, no sharp cut-off; inactive = mostly below about 40%;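 note: 0% = agonist challenge alone and 100% = reference antagonist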
OX1R antag-2 – antagonists of human orexin 1 receptor; AID 434989; CHO/OX1R cells, Fluo-8 calcium fluorescence, orexin A; 330,000 tested, 0.43% active; O43613; inhibition, % at 5 µM;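 active = inhibition above its plate's threshold, mean inhibition of all tested compounds on the plate plus 3 SD, cut at about 37% in these data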;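 note: 0% = orexin A challenge wells and 100% = SB-334867-A antagonist wells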
TAAR1 agonist – human TAAR1 agonism; Q96RJ0; CHO RD-HGA16 TAAR1, Fluo-8 calcium fluorescence; vehicle wells 0%, saturating PEA agonist 100%; activation, % at 3 µM; 360,000 tested, 0.99% active;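 active = activation above the mean activation of all test compounds in the run plus 3 SD, cut at about 38% in these data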
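Test system: RD-HGA16 (CHO) cells co-expressing Gα16 and hTAAR1 / Benchmarks: DMSO vehicle as 0%, PEA at EC100 as 100% / Repeats: no replicates (n 1) / Measure: % activation from peak over basal fluorescence ratio, DMSO-to-PEA scaled / Timing: 17-24 h plating, Fluo-8 75 min 37 °C, 30 min RT / Technique: kinetic Fluo-8 calcium fluorescence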
CHO parental Ca – counter-screen for OX1R antagonists: effect in parental CHO cells; inhibition, % at 5.6 µM; 330,000 tested, 0.63% active; parental CHO-K1, ATP-induced calcium, Fluo-8 fluorescence;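 active = inhibition above that plate's mean sample inhibition plus 3 SD, cut at about 26% in these data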;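 note: 0% = ATP-challenged DMSO wells and 100% = DMSO wells without ATP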
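Test system: untransfected parental CHO cell line. Compound: one dose, 5.6 µM nominal. Detection: intracellular calcium via Fluo-8 no-wash fluorescent dye. Measure: % inhibition. Benchmarks: ATP-challenged DMSO wells low, unchallenged DMSO wells high.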
nonsel antag count – counter-screen for TAAR1 antagonists: nonselective antagonists. 2,400 tested, 77% active. shares compounds with TAAR1 antag. inhibition, % at 3 µM. counterscreen cell line, calcium fluorescence, antagonist mode; in the data active = inhibition above about 22%;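 note: CHO-Ga16 host cells stimulated with ATP at an EC80 level; 0% = agonist EC80 plus vehicle and 100% = vehicle without agonist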
TAAR1 ant conf – human TAAR1 antagonism, confirmed; shares compounds with TAAR1 antag; AID 651785; inhibition, % at 3 µM; TAAR1-expressing cells, fluorescence antagonist read-out; 2,400 tested, 40% active; in the data active = inhibition above about 49%;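 note: CHO-Ga16 host cells challenged with agonist PEA near its EC80; 0% = agonist at EC80 plus vehicle and 100% = vehicle with no agonist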
Ga16 nonsel ag – counter-screen for TAAR1 antagonists: nonselective Ga16 agonists; shares compounds with TAAR1 antag; Ga16-expressing cells, calcium fluorescence, agonist counterscreen; activation, % at 3 µM; 2,400 tested, 18% active; in the data active = activation above about 12%;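 note: 0% = vehicle wells and 100% = saturating stimulus response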
TAAR1 ag count – TAAR1 agonism, antagonist counter-screen | activation, % at 3 µM | hTAAR1 cell line, fluorescence activation, agonist mode | shares compounds with TAAR1 antag | 2,400 tested, 2% active; in the data active = activation above about 37%;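 note: CHO cells stably expressing TAAR1 with calcium dye readout; 0% = DMSO vehicle and 100% = full agonist response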
Starred values were filed as active, the others as inactive; . = no result given.

SMILES	TAAR1 antag	OX1R antag-1	OX1R antag-2	TAAR1 agonist	CHO parental Ca	nonsel antag count	TAAR1 ant conf	Ga16 nonsel ag	TAAR1 ag count
COc1ccc(NC(=O)C2(C)CCN2C(=O)c2ccccc2CCc2ccccc2)cc1OC (stereo not given)	65*	.	.	5	.	18	43	6	16
Cc1cc2nc(-c3ccc(=O)[nH]c3)n(Cc3ccccc3)c2cc1C	8	13	-25	3	-16	.	.	.	.
O=C(Nc1nccs1)c1ccc2sc([C@H]3C[C@H](O)[C@@H](CO)O3)nc2c1	-4	.	.	3	.	.	.	.	.
Cc1nn(-c2ccccn2)c2c1-c1nc(N3CCOCC3)ncc1CC2	70*	16	-20	15	-12	27*	49*	6	5
COc1cccc([C@@H](NC(=O)C(F)(F)F)[C@@H]2CCCC=C2c2ccccc2)c1	-2	.	.	0	.	.	.	.	.
COC(=O)C1=C(C)N(Cc2ccc(C(F)(F)F)cc2)C(=NCc2ccc3c(c2)OCO3)NC1c1ccccc1 (stereo not given)	35	.	.	32	.	.	.	.	.
O=C1c2ccccc2C(=O)c2[nH]cnc21	-3	.	.	0	.	.	.	.	.
NS(=O)(=O)c1ccc(CNC(=O)c2cc(-c3ccccc3)nc3ccccc23)cc1	65*	12	2	10	5	32*	41	7	5
CC(C)=CCCC1=CC[C@H]2[C@@H](C1)C(C(C)C)=CC(=O)[C@@]2(C)O	-26	.	.	12	.	.	.	.	.
C=CC[C@H](CC(=O)N(CCO)Cc1ccccc1)C(=O)N[C@@H](COC(=O)[C@H](CC=C)CC(=O)OC(C)(C)C)Cc1c[nH]c2ccccc12	69*	-1	-1	14	-10	30*	42	5	3
COCCN(C(=O)CSc1ncc(C(F)(F)F)cc1Cl)c1c(N)n(Cc2ccccc2)c(=O)[nH]c1=O	-2	47	-11	-1	-15	.	.	.	.
Cc1ncc(CO)c2c1Oc1nc(-c3ccccc3)nc(SCC(=O)N(C)c3ccccc3)c1C2	62*	16	7	8	-13	27*	46	6	7
Cc1cc(OCc2cc(C(=O)NC3CCC3)no2)cc(C)c1Cl	.	11	-10	.	0	.	.	.	.
CC1=[N+]([O-])C(C)(C)N(O)C1(C)C	-5	15	-6	4	-25	.	.	.	.
COc1ccc(NC(=O)N(C)C[C@H]2OCCCC[C@H](C)Oc3ccc(NC(=O)Nc4cccc5ccccc45)cc3C(=O)N([C@@H](C)CO)C[C@H]2C)cc1	-3	.	.	4	.	.	.	.	.
COC(=O)c1ccc2c(=O)n(CCCCCC(=O)N3CCN(c4ccccc4)CC3)c(=O)[nH]c2c1	74*	4	-16	24	-4	58*	72*	14*	22
CC(C)c1ccc(NC(=O)Cc2ccc(NC3=NC4CS(=O)(=O)CC4S3)cc2)cc1 (stereo not given)	-23	9	4	1	4	.	.	.	.
Cc1ccc(-c2cc(NC(=O)Cc3c(C)[nH]c4ccccc34)ccc2Nc2cccnc2)cc1	-7	.	.	-1	.	.	.	.	.
COC(=O)[C@]12C[C@H](CC(=O)NCc3ccc(OC)c(OC)c3)C(=O)N(CCc3ccc(OC)c(OC)c3)C1=C[C@H](C(C)(C)C)O[C@@H]2C	13	.	.	2	.	.	.	.	.
O=C(Nc1cccc(NC(=O)c2ccc(-c3ccc(Br)cc3)o2)c1)c1ccco1	69*	18	-3	11	-2	33*	50*	6	1
C[C@@H]1ON(C)[C@H]2C[C@H]3c4[nH]c5c(-c6ccc7c(c6)OCO7)cccc5c4CCN3C(=O)[C@@H]12	62*	.	.	9	.	27*	45	7	5
CCCS(=O)(=O)c1c(S(=O)(=O)CCC)c2c3ccccc3ccn2c1C(=O)OC	49*	22	-43	9	-30	16	32	6	4
CCCS(=O)(=O)NC(=O)C1(C)CCN(C(=O)c2ccc(F)c(C)c2)C1 (stereo not given)	-6	.	.	1	.	.	.	.	.
Cc1ccc(Sc2ncccc2C(=O)NCc2cc([N+](=O)[O-])ccc2O)cc1C	60*	.	.	20	.	29*	41	11	14
COC(=O)N[C@@H]1C[C@H]2[C@@H]3CC[C@H]4C[C@@H](OC)CC[C@]4(C)[C@H]3CC[C@]12C	55*	5	-10	10	-18	20	40	7	6
SMILES	TAAR1 antag	OX1R antag-1	OX1R antag-2	TAAR1 agonist	CHO parental Ca	nonsel antag count	TAAR1 ant conf	Ga16 nonsel ag	TAAR1 ag count
OC(c1ccccc1)(c1ccccc1)C1CCN(CCCOc2ccc(-c3ccc(F)cc3F)cc2)CC1	52*	.	.	35	.	42*	47	18*	35
COc1cc(CC(=O)C(=O)O)oc(=O)c1	-14	.	.	0	.	.	.	.	.
COCCCNc1ccn2nc(-c3cccc(OCc4ccccc4)c3)cc2n1	46	.	.	9	.	.	.	.	.
COc1cccc(C(=O)N(Cc2nc(-c3ccc(C)cc3)no2)C(C)C)c1	17	27	12	4	-29	.	.	.	.
COC(=O)C1N[C@@H]([C@@H](NC(=O)COc2ccccc2)C(=O)NCc2ccsc2)SC1(C)C (stereo not given in full)	32	21	-41	11	-26	.	.	.	.
FC(F)(F)c1nnc2ccc(Sc3ccccn3)nn12	-10	8	6	7	3	.	.	.	.
O=C1N[C@@H](c2ccccc2)COC(=O)[C@H](Cc2ccc(F)cc2)CC/C=C/C[C@H]1CC(=O)N(CCO)Cc1ccccc1	61*	4	-7	15	-17	32*	47	13*	13
COc1ccc(C(C(=O)NC2CCCCC2)N(Cc2ccco2)C(=O)c2snc(C(N)=O)c2N)cc1 (stereo not given)	71*	.	.	15	.	31*	53*	9	8
COc1ccc(NC(=O)c2cccc(N3C(=O)C4C5C=CC(C6CC56)C4C3=O)c2)cc1 (stereo not given)	63*	18	-8	12	-15	35*	54*	13*	10
Cc1ccc(C2c3[nH]c4ccccc4c3C[C@H]3C(=O)N(c4ccccc4C(=O)NCCN4CCOCC4)C(=O)N23)cc1 (stereo not given in full)	61*	9	-12	10	-7	27*	42	7	9
Cc1cccc(N2CCN(S(=O)(=O)c3ccc4c(c3)C(C)(C)C(=O)N4C)CC2C)c1 (stereo not given)	-13	6	-13	3	-8	.	.	.	.
COc1ccccc1-c1ccc(OCCCN2CCC(C(O)(c3ccccc3)c3ccccc3)CC2)cc1	56*	.	.	32	.	42*	59*	15*	37
CN(C(=O)CS(=O)(=O)c1cccc(Cl)c1)c1ccccc1	-3	7	-15	1	-7	.	.	.	.
Cc1cccc(OCC(=O)Nc2cccc(C(=O)NCC(C)C)c2)c1	70*	25	-22	33	-17	10	22	7	11
CCN(Cc1ccccc1)C(=O)Nc1c(Cl)cccc1Cl	-15	.	.	-1	.	.	.	.	.
Cc1ccccc1Cn1nc(C)c(NC(=O)/C=C/c2cnn(C)c2)c1C	-8	12	-10	-1	-12	.	.	.	.
